CDK5 p35 inh: blocks human CDK5/p35 kinase activity; inhibition, % at 10 µM; Q00535+Q15078; 330,000 compounds, 0.01% hits; Recombinant CDK5/p35, ADP-Glo luminescence, 60 min;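 active = highest replicate inhibition of at least 50% and at least 75% of replicates reaching 50%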;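 note: plate controls were DMSO neutral control for no effect and GW8510 at 10 µM for full effect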
Env fusion inh: HIV envelope-mediated fusion inhibition | 360,000 compounds, 1.1% hits | inhibition, % at 12.3 µM | AID 651610 | HeLa-JRFL Env/CEM21 cell fusion, luciferase;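 active = mean replicate inhibition score of at least 50 and every replicate individually at or above 50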;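 note: 0% = plate neutral controls and 100% = maraviroc near 300 nM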
dFosB activator: enhances mouse delta FosB homodimer DNA binding; P13346; purified delta FosB, TAMRA-CDK5 oligo fluorescence polarization; percent of positive-control signal above neutral wells; activation, % at 25 µM; 340,000 compounds, 0.99% hits; AID 493131;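 active = mean activation above about 17%, with every replicate also reaching it, limit read from the data, passing the limit was not always enough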
Target sequence (P13346 whole entry, looked up): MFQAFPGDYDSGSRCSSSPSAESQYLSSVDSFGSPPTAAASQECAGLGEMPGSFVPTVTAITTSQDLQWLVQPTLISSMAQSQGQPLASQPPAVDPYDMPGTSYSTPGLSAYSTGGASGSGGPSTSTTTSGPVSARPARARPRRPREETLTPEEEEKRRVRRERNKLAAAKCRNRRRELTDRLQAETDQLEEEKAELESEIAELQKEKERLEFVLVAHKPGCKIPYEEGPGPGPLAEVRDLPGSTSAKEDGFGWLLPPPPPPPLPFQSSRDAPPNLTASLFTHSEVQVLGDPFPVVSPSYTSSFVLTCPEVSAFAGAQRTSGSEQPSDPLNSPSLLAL
Cneo AK release: causes C. neoformans cell lysis | adenylate kinase release luminescence, 4 h; normalised: neutral wells 0, clomiphene wells 100 | lysis activity, % at 15 µM | 360,000 compounds, 0.2% hits | AID 651654;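 active = mean lysis activity across replicates of at least 80%, whatever share of replicates individually reach that level; inactive = mean lysis activity below 80%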
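Assay system: C. neoformans cells. Amount: yeast cell density of 5 × 10^6 cells/mL. Technique: AK luminescence. Buffer or medium: YPD. Times: static 4 h at 37 °C with compound, 1 h detection. Dosing: single-point compound dose. Read-out: lysis from increased AK signal.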
GSIS activator: primary screen for activators of insulin secretion dependent on glucose, INS-1E cells, GLuc reporter luminescence | INS-1E GLuc reporter insulin secretion, 2-3 h | activation, % at 16.6 µM | 370,000 compounds, 0.61% hits;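 active = lowest replicate activation of at least 40%, so every replicate reaches that level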;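 note: 0% = median of neutral control wells and 100% = median of IBMX positive control wells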
PAX8 inh HTS: lowers PAX8-driven luciferase in RMG-I cells; AID 652154; RMG-I TPO-luciferase reporter, SteadyGlo, 24 h; inhibition, % at 12.6 µM; 360,000 compounds, 1.2% hits;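 active = mean replicate inhibition at least 60% with every replicate also reaching 60%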;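 note: luciferase light reporting Pax8 driven TPO promoter activity; plate controls were median of neutral control wells for no effect and mitoxantrone controls for full effect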
An asterisk follows results filed as active; nt = no result shown; [ ] = dose if it differs, or a comment. A selection: hits, their analogues and other compounds. The true share with any hit is near 2.9%.

SMILES	CDK5 p35 inh	Env fusion inh	dFosB activator	Cneo AK release	GSIS activator	PAX8 inh HTS
COC(=O)C1=C(C)N(Cc2ccc(C(F)(F)F)cc2)C(=NCc2ccccc2)NC1c1ccccc1 (configuration not stated)	nt	-28	nt	nt	949*	12
O=C(C[C@@H]1CC[C@H]2[C@@H](COC[C@H](O)CN2Cc2ccc(Oc3ccccc3)cc2)O1)N1CCc2ccccc2C1	nt	20[16.7 µM]	nt	-1	nt	106*
CC(O)CNC(=O)c1ccc(-c2nn(C)c(=O)c3ccccc23)cc1 (configuration not stated)	1	-32	-4	0	23	nt
CC(Nc1cc(C)cc(C)c1)=[N+](C)CCNS(=O)(=O)c1ccc(Cl)cc1	0	61*	-12	0	12	18
O=C(C[C@H]1CC[C@@H](NC(=O)c2ccccc2)[C@H](CO)O1)NCc1ccc(Oc2ccccc2)cc1	nt	66*[16.7 µM]	nt	0	-1	11
O=C(c1ccccc1)c1ccc(OCC(O)CN2CCN(S(=O)(=O)N3CCCCC3)CC2)cc1 (configuration not stated)	-1	60*	-9	0	nt	nt
CC(=O)NC[C@@H]1[C@H](c2ccccc2)[C@@H](CO)N1C(=O)Cc1cccnc1	nt	nt	nt	7	5	-2
COc1cc(/C=C/C(=O)OCC(=O)NCc2cccs2)ccc1OC(F)F	-1	3	-8	nt	46*	38
CCCCC(=O)NC(c1ccc(N(C)C)cc1)c1ccc2cccnc2c1O (configuration not stated)	1	-4	-9	-1	-13	86*
C[C@@]12C(=O)N(Cc3ccco3)CC(=O)N1[C@H]1c3ccccc3OC[C@@H]1[C@@H]2c1ccccc1	2	84*	-5	0	-29	2
COC(=O)C(NC(=O)c1ccc(F)cc1)(Nc1ncc(S(=O)(=O)c2ccc([N+](=O)[O-])cc2)s1)C(F)(F)F (configuration not stated)	0	127*	-7	-2	nt	nt
O=C1C(Cl)=C(Nc2ccccc2)C(=O)c2ccccc21	2	-199	-4	0	35	-12
Cc1ccccc1OCCNc1cc(N2CC(C)NC(C)C2)ccc1[N+](=O)[O-] (configuration not stated)	-1	-6	7	-1	42*	2
O=C(N[C@H]1CC[C@H](CCn2cc(-c3ccccn3)nn2)O[C@H]1CO)c1ccc(F)cc1	nt	50[16.7 µM]	nt	83*	10	-4
CCC(=O)N(C)C[C@H]1Oc2cc(C#CC(C)(C)O)ccc2S(=O)(=O)N([C@H](C)CO)C[C@@H]1C	nt	-4[16.7 µM]	nt	101*	5	nt
CCOc1ccc(CC2NCCc3cc(OCC)c(OCC)cc32)cc1OCC (configuration not stated)	2	2	-9	1	-51	17
COc1ccc(-c2cc(=O)c3cc(C)ccc3[nH]2)cc1	0	-104	1	-17	12	-86
N#Cc1cccc(-c2ccc3c(c2)[C@H]2[C@H](CCN2S(=O)(=O)c2ccccc2)[C@@H](CO)N3)c1	nt	nt	nt	2	22	-1
O=C(NC1CCCCC1)C(c1ccc(F)cc1)N(Cc1ccccc1)C(=O)CN1C(=O)c2ccccc2S1(=O)=O (configuration not stated)	2	-22	-3	2	111*	-17
CC(C)CC(NC(=O)c1ccc(Cl)cc1)C(=O)OCC(=O)c1ccc2c(c1)NC(=O)CO2 (configuration not stated)	2	nt	3	0	461*	nt
S=C(NCc1ccccc1)NCc1ccc(Cl)cc1	1	19	-6	19	-37	-7
COc1ccc(CCN2C(=O)c3[nH]nc(-c4ccccc4O)c3C2c2cccc(Cl)c2)cc1 (configuration not stated)	0	nt	-2	nt	nt	nt
COc1cc(NC(C)CCCN)c2ncccc2c1 (configuration not stated)	2	nt	6	2	nt	66*
C[C@@H]1CN([C@@H](C)CO)C(=O)c2cc(-c3cncnc3)cnc2O[C@H]1CN(C)C(=O)CN1CCOCC1	nt	nt	nt	105*	-6	10
O=[N+]([O-])c1ccc(N=NN(CCO)CCO)cc1	-1	-115	-4	nt	-14	-128
SMILES	CDK5 p35 inh	Env fusion inh	dFosB activator	Cneo AK release	GSIS activator	PAX8 inh HTS
COc1ccc(NC(=O)Nc2ccc3c(c2)C(=O)N([C@@H](C)CO)C[C@@H](C)[C@H](CN(C)S(=O)(=O)c2ccc(C)cc2)O3)cc1	nt	-22[16.7 µM]	nt	3	-38	-19
C[C@H](CO)N1C[C@H](C)[C@H](CN(C)Cc2ccc3c(c2)OCO3)Oc2c(NC(=O)Nc3ccc(C(F)(F)F)cc3)cccc2C1=O	nt	nt	nt	-3	-18	nt
CC(C)c1nnc(NC(=O)c2ccc3c(c2)OCO3)s1	-1	26	-5	nt	37	28
O=C(NC1CCCCC1)C(c1cccnc1)N(C(=O)CCl)c1ccc(F)cc1 (configuration not stated)	2	nt	2	4	13	109*
CSc1ccc(CN2CCC2(C)C(=O)Nc2cccc(NS(C)(=O)=O)c2)cc1 (configuration not stated)	nt	76*	nt	-1	nt	13
CS(=O)(=O)N1CC(=O)N2[C@H](CO)[C@H](c3ccc(C#CCC4CCCC4)cc3)[C@H]2C1	nt	nt	nt	nt	4	76*
C[C@H](CO)N1C[C@H](C)[C@@H](CN(C)C(=O)c2cccc(F)c2)Oc2ncc(-c3cncnc3)cc2C1=O	nt	-10[16.7 µM]	nt	-3	9	nt
COc1cc2cnc(-c3cccnc3)cc2cc1OC	2	-39	-25	-2	62*	-49
S=C(Nc1cccc(Cl)c1)Nc1ccccc1Oc1ccccc1	-1	nt	-5	-2	nt	nt
Cc1ccc2[nH]c3c(NCCN4CCOCC4)ncnc3c2c1	-2	11	4	-2	nt	nt
Cc1ccc(-c2nc(Nc3cccc(O)c3)c3ccccc3n2)cc1	1	3	22*	-2	10	1
O=C(c1ccc2ncsc2c1)N1CCN(c2ccccc2Cl)CC1	1	-1	-7	-1	-3	-39
Cc1ccc(/C=N/Nc2ccc(C(=O)O)cc2)s1	4	64*	-4	-5	-9	75*
CCN1CCN(c2ccc(S(=O)(=O)N3CCCCC3)cc2NC(=O)/C=C/c2ccc([N+](=O)[O-])cc2)CC1	2	nt	52*	5	-24	41
COc1ccc(S(=O)(=O)N(C)C[C@@H]2Oc3ccc(NC(=O)CCCN(C)C)cc3CC(=O)N([C@@H](C)CO)C[C@@H]2C)cc1	nt	nt	nt	-6	14	-4
C[C@@H]1CN([C@@H](C)CO)C(=O)Cc2cc(NC(=O)Nc3cccc4ccccc34)ccc2O[C@@H]1CN(C)C	nt	nt	nt	-1	8	-10
CCCCCc1cc(=O)oc2c(C(CCN3CCCC(C)C3)c3ccc(N(C)C)cc3)c(OC)cc(OC)c12 (configuration not stated)	2	nt	2	2	nt	nt
CCCCC(=O)Nc1ccc(N2CCN(S(C)(=O)=O)CC2)cc1	1	-91	0	3	nt	nt

Screening data: PubChem, Broad Institute
